Experiments:
[1] = target: GABA-A receptor; alpha-3/beta-3/gamma-2 (Homo sapiens) (UniProt P18507+P28472+P34903); assay: Efficacy at GABAA alpha-3-beta-3-gamma-2 receptor expressed in mouse fibroblast L(tk-) cells measured at 300 nM derived from at least three plates/day screened over a minimum of 2 days; assay type: functional, cell-based
Summary of the method: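 FRET membrane-potential (VIPR) assay in L(tk-) cells with receptor expression induced 24 h by 1 µM dexamethasone. Dye-loaded 30 min in low-Cl- HEPES buffer pH 7.4: 4 µM CC2-DMPE, 1 µM DiSBAC2(3), 0.5 mM tartrazine. Basal read 8 s, compound at 300 nM, half-maximal GABA 22 s later, 1 Hz reads. Background-subtracted 460/580 nm ratio, normalized to DMCM as -100%.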

[2] = target: T1, GABA-A receptor; alpha-1/beta-3/gamma-2 (Homo sapiens, UniProt P14867+P18507+P28472); assay: Negative logarithm of effective concentration against GABA-A alpha-1-beta-3-gamma-2 receptor; assay type: protein-complex assay
T1 sequence (P14867 whole entry): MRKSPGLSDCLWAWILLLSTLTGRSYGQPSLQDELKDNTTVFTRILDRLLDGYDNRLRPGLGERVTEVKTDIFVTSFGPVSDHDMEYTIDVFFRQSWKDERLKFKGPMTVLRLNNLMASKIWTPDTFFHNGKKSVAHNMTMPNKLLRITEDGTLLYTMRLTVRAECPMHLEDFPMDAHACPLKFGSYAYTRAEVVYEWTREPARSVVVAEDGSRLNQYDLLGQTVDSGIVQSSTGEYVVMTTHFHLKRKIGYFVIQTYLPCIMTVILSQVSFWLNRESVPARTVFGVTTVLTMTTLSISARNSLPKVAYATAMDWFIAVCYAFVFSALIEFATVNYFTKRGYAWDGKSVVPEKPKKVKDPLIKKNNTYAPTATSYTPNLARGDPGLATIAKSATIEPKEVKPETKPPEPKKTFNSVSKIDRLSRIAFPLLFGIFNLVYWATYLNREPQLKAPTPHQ
T1 sequence (P18507 whole entry): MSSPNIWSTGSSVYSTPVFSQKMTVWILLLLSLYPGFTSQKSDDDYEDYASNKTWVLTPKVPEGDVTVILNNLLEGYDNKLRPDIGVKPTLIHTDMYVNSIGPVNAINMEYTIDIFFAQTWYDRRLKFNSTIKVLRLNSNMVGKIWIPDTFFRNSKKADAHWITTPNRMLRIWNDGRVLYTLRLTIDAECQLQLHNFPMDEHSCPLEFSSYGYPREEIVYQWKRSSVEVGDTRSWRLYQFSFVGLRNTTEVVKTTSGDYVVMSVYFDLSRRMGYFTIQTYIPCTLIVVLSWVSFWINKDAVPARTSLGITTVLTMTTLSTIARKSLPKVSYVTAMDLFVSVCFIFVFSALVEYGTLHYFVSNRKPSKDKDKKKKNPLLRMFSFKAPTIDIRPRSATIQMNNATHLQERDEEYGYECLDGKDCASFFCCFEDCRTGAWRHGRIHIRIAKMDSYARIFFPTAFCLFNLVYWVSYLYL
T1 sequence (P28472 whole entry): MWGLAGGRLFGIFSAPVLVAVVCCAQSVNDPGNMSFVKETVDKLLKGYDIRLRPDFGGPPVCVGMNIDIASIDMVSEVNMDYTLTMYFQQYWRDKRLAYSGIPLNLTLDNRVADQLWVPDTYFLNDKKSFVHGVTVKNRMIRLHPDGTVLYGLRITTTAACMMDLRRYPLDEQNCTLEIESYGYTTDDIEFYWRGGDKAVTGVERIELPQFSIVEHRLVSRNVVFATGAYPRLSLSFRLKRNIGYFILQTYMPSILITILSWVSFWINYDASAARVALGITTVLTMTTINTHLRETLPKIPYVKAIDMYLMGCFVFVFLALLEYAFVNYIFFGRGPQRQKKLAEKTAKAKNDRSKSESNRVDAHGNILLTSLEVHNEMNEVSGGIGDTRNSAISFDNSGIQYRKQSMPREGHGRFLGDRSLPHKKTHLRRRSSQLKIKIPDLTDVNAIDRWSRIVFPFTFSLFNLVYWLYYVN
Summary of the method: (§1)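 Whole-cell patch clamp of L(tk-) cells stably expressing human α1, α3 or α5 β3γ2s, perfused with bicarbonate saline pH 7.2, CsCl pipette solution pH 7.3. Drugs applied by double-barrelled pipette; GABA in 5 s pulses at 30 s intervals. Modulation measured against a GABA EC20 set for each cell; curves fitted to a Hill equation.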

[3] = Half life of compound determined after iv administration at 1 mg/kg dose as a solution(1 mg/mL) in a PEG 300:H2O(3:1); assay type: ADME, organism-based; design: dose 1 mg/kg, route intravenous; details: rat, in vivo
Summary of the method: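 Single rat, cannulated, given 100 units heparin, recovered 48 h, fasted overnight. Dosed 1 mg/kg iv bolus (1 mL/kg) in PEG 300:water 3:1. Serial blood sampled to 6 h and plasma analysed by LC-MS/MS with diazepam internal standard. Cl in mL/min/kg from plasma, T1/2 in hours from 1–3 h data, Vdss in L/kg.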

[4] = target: GABA-A receptor; alpha-1/beta-3/gamma-2 (Homo sapiens) (UniProt P14867+P18507+P28472); assay: Maximum inhibition of GABA EC20 response at GABA-A receptor alpha-1-beta-3-gamma-2, n=4; assay type: protein-complex assay; summary of the method: as §1
[5] = target: GABA-A receptor; alpha-5/beta-3/gamma-2 (Homo sapiens) (UniProt P18507+P28472+P31644); assay: Maximum inhibition of GABA EC20 response at GABA-A receptor alpha-5-beta-3-gamma-2, n=4; assay type: protein-complex assay; summary of the method: as §1
[6] = target: T2, GABA-A receptor; alpha-3/beta-3/gamma-2 (Homo sapiens, UniProt P18507+P28472+P34903); assay: Displacement of [3H]-Ro- 15-1788 binding from human recombinant Gamma-aminobutyric acid A receptor alpha-3-beta-3-gamma-2 expressed in mouse fibroblast L(tk-) cells (30 min at 24 degrees C, pH 7.4); assay type: cell-based
T2 sequence (P18507 whole entry): T1 sequence (P18507 whole entry)
T2 sequence (P28472 whole entry): T1 sequence (P28472 whole entry)
T2 sequence (P34903 whole entry): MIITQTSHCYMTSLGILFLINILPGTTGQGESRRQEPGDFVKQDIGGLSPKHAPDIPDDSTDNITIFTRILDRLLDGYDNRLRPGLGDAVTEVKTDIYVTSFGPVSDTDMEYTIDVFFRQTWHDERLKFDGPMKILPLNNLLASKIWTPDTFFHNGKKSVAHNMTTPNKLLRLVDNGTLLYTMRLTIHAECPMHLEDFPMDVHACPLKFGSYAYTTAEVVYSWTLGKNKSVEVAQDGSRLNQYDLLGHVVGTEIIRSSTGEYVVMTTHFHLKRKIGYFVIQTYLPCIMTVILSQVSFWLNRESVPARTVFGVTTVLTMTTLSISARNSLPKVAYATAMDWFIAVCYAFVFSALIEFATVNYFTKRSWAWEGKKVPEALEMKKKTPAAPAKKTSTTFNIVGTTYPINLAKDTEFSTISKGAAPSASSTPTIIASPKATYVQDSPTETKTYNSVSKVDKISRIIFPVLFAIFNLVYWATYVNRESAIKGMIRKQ
Summary of the method: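 Membranes from L(tk-) cells stably expressing human α1, α3 or α5 β3γ2 in 50 mM Tris pH 7.4. [3H]Ro15-1788 at 1.8 nM final, 30 min at 24 °C. Nonspecific binding set with 10 µM flunitrazepam, total binding in 0.1% DMSO. Filtration, scintillation counting. Ki is mean ± SEM of ≥3 independent determinations.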

Efficacy [1]: -4
EC50 [2]: 2.95 nM
half-life [3]: 36 min
Maximum inhibition [4]: -23%
Maximum inhibition [5]: -37%
Ki [6]: 14 nM
Structure (SMILES): N#Cc1cccc(-c2cnnc(-c3ccccc3)c2)c1
